ChEMBL document CHEMBL4350996, “C8-substituted pyrido[3,4-d]pyrimidin-4(3H)-ones: Studies towards the identification of potent, cell penetrant Jumonji C domain containing histone lysine demethylase 4 subfamily (KDM4) inhibitors, compound profiling in cell-based target engagement assays” (Eur J Med Chem, 2019)
Numbering of substitutions follows the chain as printed. Calls of active or inactive are those of the source. The calls are words filed in the database; no cut-off is given here.

Tests used:
[1] = Drug metabolism in human LNCAP cells assessed as metabolite formation at 10 uM measured upto 120 hrs by UPHLC analysis; format: ADME, cell-based
Summary of the method: (§1)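 They were then given 10 μM compound or 0.1% DMSO vehicle. Media and trypsinised cell pellets were collected at 1, 6, 24, 48, 72 and 120 h, frozen at -80 °C, and analysed by UHPLC–Orbitrap MS using full MS/dd-MS² and full MS/AIF.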

[2] = Drug uptake in human LNCAP cells at 10 uM measured upto 120 hrs by UPHLC analysis; format: ADME, cell-based; details: TDE = time-dependent effect; summary of the method: as §1
[3] = test system: Lysine-specific demethylase 5B (Homo sapiens), Q9UGL1 [H499A,E501A]; assay: Inhibition of full length human catalytically inactive KDM5B H499A/E501A mutant transfected in HeLa cells assessed as change in H3K4Me3 level measured after 24 hrs by cell analyser based immunofluorescence assay
Lysine-specific demethylase 5B (Homo sapiens), Q9UGL1 [H499A,E501A], sequence (Q9UGL1 whole entry H499A/E501A): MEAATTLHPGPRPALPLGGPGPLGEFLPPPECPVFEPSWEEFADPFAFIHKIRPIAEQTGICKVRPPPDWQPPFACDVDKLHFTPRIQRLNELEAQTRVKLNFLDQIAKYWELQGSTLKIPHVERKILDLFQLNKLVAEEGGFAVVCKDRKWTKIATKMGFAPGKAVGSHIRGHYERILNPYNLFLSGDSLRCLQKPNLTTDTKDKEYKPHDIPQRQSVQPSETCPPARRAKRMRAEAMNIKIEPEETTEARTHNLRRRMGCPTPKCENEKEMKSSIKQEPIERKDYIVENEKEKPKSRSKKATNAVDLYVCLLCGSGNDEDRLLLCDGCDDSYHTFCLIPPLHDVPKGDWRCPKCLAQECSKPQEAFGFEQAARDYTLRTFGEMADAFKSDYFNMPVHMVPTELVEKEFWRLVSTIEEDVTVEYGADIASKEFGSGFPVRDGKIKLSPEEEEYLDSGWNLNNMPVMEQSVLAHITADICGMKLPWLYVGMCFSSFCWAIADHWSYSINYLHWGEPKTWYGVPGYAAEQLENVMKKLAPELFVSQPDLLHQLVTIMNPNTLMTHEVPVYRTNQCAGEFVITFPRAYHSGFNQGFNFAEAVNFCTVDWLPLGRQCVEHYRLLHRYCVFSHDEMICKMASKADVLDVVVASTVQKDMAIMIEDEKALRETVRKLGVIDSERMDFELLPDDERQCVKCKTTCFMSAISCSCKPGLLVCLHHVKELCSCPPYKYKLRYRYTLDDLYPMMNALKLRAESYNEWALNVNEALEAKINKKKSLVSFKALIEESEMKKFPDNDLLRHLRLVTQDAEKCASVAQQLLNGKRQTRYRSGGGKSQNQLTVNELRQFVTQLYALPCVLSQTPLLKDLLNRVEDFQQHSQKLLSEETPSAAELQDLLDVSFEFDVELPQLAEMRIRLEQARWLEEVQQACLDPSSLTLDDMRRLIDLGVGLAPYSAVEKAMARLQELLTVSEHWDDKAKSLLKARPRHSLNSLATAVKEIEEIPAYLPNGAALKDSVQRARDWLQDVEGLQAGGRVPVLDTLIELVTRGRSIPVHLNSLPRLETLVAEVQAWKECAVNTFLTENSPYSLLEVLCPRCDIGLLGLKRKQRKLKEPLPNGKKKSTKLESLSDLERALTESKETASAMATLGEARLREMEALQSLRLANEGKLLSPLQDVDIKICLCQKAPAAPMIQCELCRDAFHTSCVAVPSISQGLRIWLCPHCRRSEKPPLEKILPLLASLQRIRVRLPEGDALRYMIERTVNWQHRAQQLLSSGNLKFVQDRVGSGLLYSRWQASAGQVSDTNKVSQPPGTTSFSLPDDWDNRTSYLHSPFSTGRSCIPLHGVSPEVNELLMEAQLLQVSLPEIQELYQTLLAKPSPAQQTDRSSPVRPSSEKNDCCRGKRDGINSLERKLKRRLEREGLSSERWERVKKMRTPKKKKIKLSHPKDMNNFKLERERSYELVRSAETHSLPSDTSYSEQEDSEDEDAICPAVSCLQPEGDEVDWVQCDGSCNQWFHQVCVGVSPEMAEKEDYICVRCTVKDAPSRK
Summary of the method: (§2)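 HeLa cells grown in DMEM with 10% FBS, 37°C, 5% CO₂, seeded 6000 cells/well overnight. Compounds serially diluted 1:3 to 1:5 in medium with 20% FBS, DMSO held constant, then added for 24 h. Histone mark read by immunofluorescence imaging, 10 fields per well at 20X.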

[4] = test system: T1, Lysine-specific demethylase 4A (Homo sapiens), O75164 [H188A,E190A]; assay: Inhibition of FLAG tagged full length catalytically inactive human KDM4A H188A/E190A mutant transfected in HeLa cells assessed as change in H3K9Me3 level measured after 24 hrs by cell analyser based immunofluorescence assay; summary of the method: as §2
T1 sequence (whole entry): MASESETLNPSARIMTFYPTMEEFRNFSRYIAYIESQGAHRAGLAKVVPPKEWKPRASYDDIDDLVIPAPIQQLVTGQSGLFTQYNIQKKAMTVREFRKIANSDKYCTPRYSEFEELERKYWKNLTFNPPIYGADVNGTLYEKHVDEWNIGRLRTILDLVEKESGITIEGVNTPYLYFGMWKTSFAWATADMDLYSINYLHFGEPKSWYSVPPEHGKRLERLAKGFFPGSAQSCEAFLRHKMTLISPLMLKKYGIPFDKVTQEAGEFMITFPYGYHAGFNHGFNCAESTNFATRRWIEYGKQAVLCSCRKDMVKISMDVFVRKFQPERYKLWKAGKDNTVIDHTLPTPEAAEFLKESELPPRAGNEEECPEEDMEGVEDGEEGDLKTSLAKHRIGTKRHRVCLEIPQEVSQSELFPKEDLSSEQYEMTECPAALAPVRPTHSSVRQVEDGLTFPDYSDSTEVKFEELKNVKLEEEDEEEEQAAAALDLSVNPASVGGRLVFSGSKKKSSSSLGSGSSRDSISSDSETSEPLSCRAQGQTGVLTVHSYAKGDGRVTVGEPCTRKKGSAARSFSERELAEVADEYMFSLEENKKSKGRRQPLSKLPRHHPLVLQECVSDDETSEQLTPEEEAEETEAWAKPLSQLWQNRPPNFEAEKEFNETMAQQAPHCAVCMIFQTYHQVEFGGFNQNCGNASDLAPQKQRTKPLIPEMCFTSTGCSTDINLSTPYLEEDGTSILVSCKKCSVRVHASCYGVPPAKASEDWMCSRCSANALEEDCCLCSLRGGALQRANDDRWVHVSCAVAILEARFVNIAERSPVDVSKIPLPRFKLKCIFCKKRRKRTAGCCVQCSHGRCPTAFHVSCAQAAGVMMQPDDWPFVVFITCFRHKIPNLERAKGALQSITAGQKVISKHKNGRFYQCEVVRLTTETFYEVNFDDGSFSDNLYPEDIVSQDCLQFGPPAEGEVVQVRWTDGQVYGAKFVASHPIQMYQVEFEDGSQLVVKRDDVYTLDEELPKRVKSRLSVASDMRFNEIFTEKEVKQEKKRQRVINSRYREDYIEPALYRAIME

[5] = biological target: Lysine-specific demethylase 5B (Homo sapiens) (UniProt Q9UGL1); assay: Inhibition of full length human wild type KDM5B transfected in HeLa cells assessed as increase in H3K4Me3 level measured after 24 hrs by cell analyser based immunofluorescence assay
Lysine-specific demethylase 5B (Homo sapiens), sequence (Q9UGL1 whole entry): as the sequence (Q9UGL1 whole entry H499A/E501A) above, with A499H, A501E counted along it

[6] = biological target: T2, Lysine-specific demethylase 4A (Homo sapiens) (UniProt O75164); assay: Inhibition of FLAG tagged full length wild type human KDM4A transfected in HeLa cells assessed as increase in H3K9Me3 level measured after 24 hrs by cell analyser based immunofluorescence assay
T2 sequence (whole entry): T1 sequence (whole entry) with A188H, A190E

SMILES | Drug metabolism [1] | Drug uptake [2] | inhibition [3] | inhibition [4] | inhibition [5] | inhibition [6]
O=c1[nH]cnc2c(-n3cc(CCN4CCC5(CCc6ccccc65)CC4)cn3)nccc12 | Metabolite_Notdetected | Tde | inactive | inactive | – | –
O=c1[nH]cnc2c(-n3cc(CCN4CCC5(CCc6ccccc65)CC4)cn3)cccc12 | Metabolite_Notdetected | Tde | inactive | inactive | inactive | inactive
